Test results published in the M2OR odorant receptor database.
Changes are numbered by the printed parent chain.

What was measured:
Details in all cases: stereoisomer not certain
[1] = tested on: OR2M5 V105T M154T G255A
Outline: (§1)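 Assay methods differ from source to source, frequently being transient luciferase assays in mammalian cell lines. For each receptor–molecule pair, the label responsive (active) applies when the original authors judged the measured signal statistically different from baseline, and non-responsive (inactive) applies otherwise.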

[2] = tested on: OR2M5 V105T S119A A156G G255A
Outline: as §1

[3] = tested on: OR2M5 V105T
Chain of OR2M5 V105T (as listed by the source, stated change not applied): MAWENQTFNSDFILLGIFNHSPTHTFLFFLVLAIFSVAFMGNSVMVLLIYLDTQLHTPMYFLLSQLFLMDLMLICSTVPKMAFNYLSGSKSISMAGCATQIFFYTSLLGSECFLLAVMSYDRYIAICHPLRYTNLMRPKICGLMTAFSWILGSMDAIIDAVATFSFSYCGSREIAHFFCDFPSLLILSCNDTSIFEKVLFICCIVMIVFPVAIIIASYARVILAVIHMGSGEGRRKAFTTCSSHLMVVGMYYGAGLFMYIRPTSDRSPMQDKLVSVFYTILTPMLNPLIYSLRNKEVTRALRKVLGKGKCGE
Outline: as §1

[4] = tested on: OR2M5 V198I
Chain of OR2M5 V198I (as listed by the source, stated change not applied): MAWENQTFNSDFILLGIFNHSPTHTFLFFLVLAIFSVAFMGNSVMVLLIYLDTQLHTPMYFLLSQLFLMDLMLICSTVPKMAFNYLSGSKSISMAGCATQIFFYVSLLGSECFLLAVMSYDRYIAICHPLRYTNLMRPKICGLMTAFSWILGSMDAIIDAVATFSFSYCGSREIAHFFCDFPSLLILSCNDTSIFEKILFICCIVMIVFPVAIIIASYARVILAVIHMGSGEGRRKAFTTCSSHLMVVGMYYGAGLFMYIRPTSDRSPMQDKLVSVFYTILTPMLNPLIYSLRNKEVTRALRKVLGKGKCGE
Outline: as §1

[5] = biological target: T1, OR2S2 (Homo sapiens) (UniProt Q9NQN1)
T1 sequence (whole entry): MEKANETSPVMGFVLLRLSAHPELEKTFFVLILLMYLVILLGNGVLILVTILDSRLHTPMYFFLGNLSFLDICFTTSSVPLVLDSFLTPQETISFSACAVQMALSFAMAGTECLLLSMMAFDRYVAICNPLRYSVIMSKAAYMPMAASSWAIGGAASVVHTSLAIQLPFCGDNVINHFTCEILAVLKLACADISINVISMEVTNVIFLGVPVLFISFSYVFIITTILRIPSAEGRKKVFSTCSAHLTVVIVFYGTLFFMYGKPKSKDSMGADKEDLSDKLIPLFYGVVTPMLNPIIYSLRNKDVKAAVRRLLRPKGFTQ
Outline: as §1

[6] = biological target: T2, OR2T1 (Homo sapiens) (UniProt O43869)
T2 sequence (whole entry): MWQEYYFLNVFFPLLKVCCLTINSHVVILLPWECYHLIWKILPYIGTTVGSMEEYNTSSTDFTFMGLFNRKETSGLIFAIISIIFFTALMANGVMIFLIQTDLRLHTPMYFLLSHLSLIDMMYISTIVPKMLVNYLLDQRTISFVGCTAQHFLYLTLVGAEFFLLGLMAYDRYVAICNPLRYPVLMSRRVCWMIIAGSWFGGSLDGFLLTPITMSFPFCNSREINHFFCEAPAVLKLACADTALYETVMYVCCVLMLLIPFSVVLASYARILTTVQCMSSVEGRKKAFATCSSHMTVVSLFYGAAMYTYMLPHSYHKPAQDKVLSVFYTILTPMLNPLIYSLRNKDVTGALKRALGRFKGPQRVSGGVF
Outline: as §1

[7] = biological target: T3, OR2T10 (Homo sapiens) (UniProt Q8NGZ9)
T3 sequence (whole entry): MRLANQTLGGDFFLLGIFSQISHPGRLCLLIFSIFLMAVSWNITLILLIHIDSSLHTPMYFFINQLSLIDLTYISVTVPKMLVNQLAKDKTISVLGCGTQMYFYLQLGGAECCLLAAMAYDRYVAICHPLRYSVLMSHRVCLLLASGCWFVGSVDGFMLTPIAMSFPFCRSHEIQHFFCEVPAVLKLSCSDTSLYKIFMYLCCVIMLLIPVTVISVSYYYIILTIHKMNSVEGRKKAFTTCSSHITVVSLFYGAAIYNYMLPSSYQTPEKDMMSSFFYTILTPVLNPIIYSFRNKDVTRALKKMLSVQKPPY
Outline: as §1

[8] = biological target: T4, OR2T11 (Homo sapiens) (UniProt Q8NH01)
T4 sequence (whole entry): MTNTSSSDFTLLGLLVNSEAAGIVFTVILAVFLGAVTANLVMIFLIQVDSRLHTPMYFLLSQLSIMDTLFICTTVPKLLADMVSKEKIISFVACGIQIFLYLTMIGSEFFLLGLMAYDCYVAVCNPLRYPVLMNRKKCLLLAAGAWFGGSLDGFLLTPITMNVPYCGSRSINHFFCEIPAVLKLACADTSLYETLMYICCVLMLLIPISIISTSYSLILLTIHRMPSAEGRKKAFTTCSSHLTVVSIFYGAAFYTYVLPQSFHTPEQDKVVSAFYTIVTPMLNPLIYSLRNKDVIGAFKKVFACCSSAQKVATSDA
Outline: as §1

[9] = biological target: T5, OR2T12 (Homo sapiens) (UniProt Q8NG77)
T5 sequence (whole entry): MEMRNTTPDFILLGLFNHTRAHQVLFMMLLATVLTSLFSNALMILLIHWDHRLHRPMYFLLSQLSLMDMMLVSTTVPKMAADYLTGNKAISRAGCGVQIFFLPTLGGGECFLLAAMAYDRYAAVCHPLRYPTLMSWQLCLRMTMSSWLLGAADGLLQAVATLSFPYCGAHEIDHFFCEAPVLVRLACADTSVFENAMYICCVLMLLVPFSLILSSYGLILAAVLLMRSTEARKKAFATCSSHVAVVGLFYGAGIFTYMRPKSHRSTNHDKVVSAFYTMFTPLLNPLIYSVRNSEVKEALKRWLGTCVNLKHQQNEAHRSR
Outline: as §1

[10] = biological target: T6, OR2T2 (Homo sapiens) (UniProt Q6IF00)
T6 sequence (whole entry): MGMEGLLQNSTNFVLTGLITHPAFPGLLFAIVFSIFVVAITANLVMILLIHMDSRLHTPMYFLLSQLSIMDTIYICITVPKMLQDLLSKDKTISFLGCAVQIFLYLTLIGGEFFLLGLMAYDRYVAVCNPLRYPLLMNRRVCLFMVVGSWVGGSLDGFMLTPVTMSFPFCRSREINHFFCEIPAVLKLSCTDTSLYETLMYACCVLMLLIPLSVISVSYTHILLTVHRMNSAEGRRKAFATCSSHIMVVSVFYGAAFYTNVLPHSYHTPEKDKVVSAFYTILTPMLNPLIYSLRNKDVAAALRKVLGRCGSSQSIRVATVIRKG
Outline: as §1

[11] = biological target: T7, OR2T27 (Homo sapiens) (UniProt Q8NH04)
T7 sequence (whole entry): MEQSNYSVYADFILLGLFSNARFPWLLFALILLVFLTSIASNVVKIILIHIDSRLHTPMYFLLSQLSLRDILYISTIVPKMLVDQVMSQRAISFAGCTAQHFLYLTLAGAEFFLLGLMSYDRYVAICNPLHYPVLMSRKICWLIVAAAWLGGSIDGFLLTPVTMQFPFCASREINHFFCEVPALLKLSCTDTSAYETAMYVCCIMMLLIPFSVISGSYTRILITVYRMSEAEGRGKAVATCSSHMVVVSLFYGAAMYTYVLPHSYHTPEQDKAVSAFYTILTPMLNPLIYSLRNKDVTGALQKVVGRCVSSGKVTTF
Outline: as §1

[12] = biological target: T8, OR2T29 (Homo sapiens) (UniProt Q8NH02)
T8 sequence (whole entry): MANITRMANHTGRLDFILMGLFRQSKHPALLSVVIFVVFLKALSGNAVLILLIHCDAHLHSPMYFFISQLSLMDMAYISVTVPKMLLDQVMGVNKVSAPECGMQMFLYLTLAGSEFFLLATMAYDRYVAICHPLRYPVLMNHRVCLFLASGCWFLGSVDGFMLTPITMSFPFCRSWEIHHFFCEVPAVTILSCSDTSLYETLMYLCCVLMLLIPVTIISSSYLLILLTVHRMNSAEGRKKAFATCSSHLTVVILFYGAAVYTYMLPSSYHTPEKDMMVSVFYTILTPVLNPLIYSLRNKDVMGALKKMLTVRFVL
Outline: as §1

[13] = biological target: T9, OR2T3 (Homo sapiens) (UniProt Q8NH03)
T9 sequence (whole entry): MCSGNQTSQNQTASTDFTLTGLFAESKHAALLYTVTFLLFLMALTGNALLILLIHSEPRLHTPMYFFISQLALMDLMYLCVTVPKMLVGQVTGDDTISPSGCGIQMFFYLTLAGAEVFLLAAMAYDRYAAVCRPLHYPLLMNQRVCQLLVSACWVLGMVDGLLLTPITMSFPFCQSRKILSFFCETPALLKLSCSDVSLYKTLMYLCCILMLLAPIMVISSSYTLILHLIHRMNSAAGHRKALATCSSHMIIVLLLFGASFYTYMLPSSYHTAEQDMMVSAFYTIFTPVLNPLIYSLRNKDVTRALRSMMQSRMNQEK
Outline: as §1

[14] = biological target: T10, OR2M7 (Homo sapiens) (UniProt Q8NG81)
T10 sequence (whole entry): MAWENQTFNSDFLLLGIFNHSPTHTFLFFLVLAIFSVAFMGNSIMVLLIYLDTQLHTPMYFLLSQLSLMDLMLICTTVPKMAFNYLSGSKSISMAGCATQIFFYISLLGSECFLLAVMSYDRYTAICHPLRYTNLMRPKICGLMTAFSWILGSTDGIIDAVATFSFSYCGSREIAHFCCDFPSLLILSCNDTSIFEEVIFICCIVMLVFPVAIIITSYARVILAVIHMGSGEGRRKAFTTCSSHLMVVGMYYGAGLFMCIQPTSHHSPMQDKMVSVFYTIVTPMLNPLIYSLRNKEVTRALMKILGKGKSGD
Outline: as §1

[15] = tested on: T11, OR2T2 L104F L262Q
T11 sequence (whole entry): T6 sequence (whole entry) with L104F, L262Q
Outline: as §1

[16] = tested on: T12, OR2T2 L104F
T12 sequence (whole entry): T6 sequence (whole entry) with L104F
Outline: as §1

[17] = tested on: T13, OR2T2 Q313H
T13 sequence (whole entry): T6 sequence (whole entry) with Q313H
Outline: as §1

[18] = tested on: T14, OR2T3 L256F
T14 sequence (whole entry): T9 sequence (whole entry) with L256F
Outline: as §1

[19] = tested on: OR2M7
Outline: as §1
Target sequence in this assay (as listed by the source): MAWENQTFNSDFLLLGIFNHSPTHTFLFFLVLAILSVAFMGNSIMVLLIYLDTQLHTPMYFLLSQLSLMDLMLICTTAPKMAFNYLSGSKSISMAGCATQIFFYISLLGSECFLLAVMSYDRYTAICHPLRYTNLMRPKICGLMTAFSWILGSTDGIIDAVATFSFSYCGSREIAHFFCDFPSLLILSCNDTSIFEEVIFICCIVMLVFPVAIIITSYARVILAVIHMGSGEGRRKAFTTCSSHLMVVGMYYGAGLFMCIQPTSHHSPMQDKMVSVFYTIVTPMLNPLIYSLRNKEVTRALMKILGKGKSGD

[20] = tested on: OR2M7; remark: listed apart in the source
Outline: as §1
Target sequence in this assay (as listed by the source): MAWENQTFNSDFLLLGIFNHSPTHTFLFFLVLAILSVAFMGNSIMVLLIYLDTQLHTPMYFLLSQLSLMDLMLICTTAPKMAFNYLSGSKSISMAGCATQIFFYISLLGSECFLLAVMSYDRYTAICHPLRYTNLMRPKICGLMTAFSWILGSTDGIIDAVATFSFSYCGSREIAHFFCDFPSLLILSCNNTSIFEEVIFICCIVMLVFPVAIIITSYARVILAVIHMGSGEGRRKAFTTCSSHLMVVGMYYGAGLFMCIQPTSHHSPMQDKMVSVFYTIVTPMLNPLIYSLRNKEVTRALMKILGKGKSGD

Measured: odorant receptor agonist call

CCC(S)C(C)CO (stereo unspecified)
inactive: [1] | [2] | [3] | [4] | [5] | [6] | [7] | [8] | [9] | [10] | [11] | [12] | [13]

CCC1OC(=O)C(O)=C1C (stereo unspecified)
inactive: [14] | [5] | [6] | [7] | [8] | [9] | [10] | [15] | [16] | [17] | [11] | [12] | [13] | [18]

CC1=NC(C)C(C)S1 (stereo unspecified)
inactive: [14] | [5] | [6] | [7] | [8] | [9] | [10] | [15] | [16] | [17] | [11] | [12] | [13] | [18]

CCCCCO
inactive: [14]

CCCCCCCCCS
inactive: [14]

c1ccccc1
inactive: [14]

CCCCCCC=CCCC=O
inactive: [14] | [5] | [6] | [7] | [8] | [9] | [10] | [15] | [16] | [17] | [11] | [12] | [13]

CCCCCC(S)C(C)CO (stereo unspecified)
inactive: [14] | [5] | [6] | [7] | [8] | [9] | [10] | [11] | [12] | [13]

CCCCCCCCC(=O)O
inactive: [14]

CC1=C(O)C(=O)OC1C (stereo unspecified)
inactive: [14] | [5] | [6] | [7] | [8] | [9] | [10] | [15] | [16] | [17] | [11] | [12] | [13] | [18]

Cc1cnc(C)c(C)n1
inactive: [14] | [5] | [6] | [7] | [8] | [9] | [10] | [15] | [16] | [17] | [11] | [12] | [13] | [18]

CCC(=O)O
inactive: [14]

CCCCCCO
inactive: [14]

CCCCCCOC(C)=O
inactive: [14]

CC1CCCCCCCCCCCCC(=O)C1 (stereo unspecified)
inactive: [14] | [5] | [6] | [7] | [8] | [9] | [10] | [11] | [12] | [13]

CC(C)=CCCC(C)CCO (stereo unspecified)
active: [14]

CCCC(S)CCOC(C)=O (stereo unspecified)
inactive: [14] | [5] | [6] | [7] | [8] | [9] | [10] | [15] | [16] | [17] | [11] | [12] | [13] | [18]

CC(CO)CS (stereo unspecified)
inactive: [14] | [5] | [6] | [7] | [8] | [9] | [10] | [11] | [12] | [13]

O=c1ccc2ccccc2o1
inactive: [14]

CCCCCOC(=O)CCCCC
inactive: [14]

CC(C)=CCCC(C)=CCO
inactive: [20] | [7]
active: [14] | [19]

CCC1OC(C)=C(O)C1=O (stereo unspecified)
inactive: [14] | [5] | [6] | [7] | [8] | [9] | [10] | [15] | [16] | [17] | [11] | [12] | [13] | [18]

CCCCCCCCCCO
inactive: [14]

C=CCOC(=O)CCCCCC
inactive: [14]

CCCCCCCCO
inactive: [14]

C=C(C)C1CCC(C)C(=O)C1 (stereo unspecified)
inactive: [14]

CCCCCCCO
inactive: [14]

CC1=C(O)C(=O)C(C)O1 (stereo unspecified)
inactive: [14] | [5] | [6] | [7] | [8] | [9] | [10] | [15] | [16] | [17] | [11] | [12] | [13] | [18]

CCCC(=O)C(C)=O
inactive: [14]

COC1CC2CC1C1CC(C=O)CC21 (stereo unspecified)
inactive: [7]

CC(=O)c1c(C)c([N+](=O)[O-])c(C(C)(C)C)c([N+](=O)[O-])c1C
inactive: [14] | [5] | [6] | [7] | [8] | [9] | [10] | [11] | [12] | [13]

CCCCC(S)C(C)CO (stereo unspecified)
inactive: [14] | [5] | [6] | [7] | [8] | [9] | [10] | [11] | [12] | [13]

CC(C)(C)C1CCCCC1OCCCCO (stereo unspecified)
inactive: [7]

C=CC(C)(CCC=C(C)C)OC(C)=O (stereo unspecified)
inactive: [7]

C=CCOC(=O)COCCC(C)C
inactive: [7]

CC1=CCC2CC1C2(C)C (stereo unspecified)
inactive: [7]

CCCC(C)C(=O)OCC (stereo unspecified)
inactive: [7]

CCC=C(C)C(O)CCCCC (stereo unspecified)
inactive: [7]

Cc1occc(=O)c1OC(=O)C(C)C
active: [7]

CCCCCC1C(=O)CCC1CC(=O)OC (stereo unspecified)
inactive: [7]

CCCCC1CCC(=O)O1 (stereo unspecified)
inactive: [7]

CC(C)CCCC(C)(C)O
inactive: [7]

CCOC(=O)CC1(C)OCCO1
inactive: [7]

CC(C)=CCCC(C)CC=O (stereo unspecified)
inactive: [7]

CCC(=O)C=CC1C(C)=CCCC1(C)C (stereo unspecified)
inactive: [7]

Cc1ccc(C(C)C)cc1O
inactive: [7]

C=CC(C)(O)CCC=C(C)CCC=C(C)C (stereo unspecified)
inactive: [7]

COc1ccc(C)cc1
inactive: [7]
